# Compound activity deposited in PubChem by several laboratories.
# Mcl1-Bid inh: Mcl-1/Bid interaction inhibition; inhibition, % at 21.7 µM; Q07820; 0.97% of 220,000 active; TR-FRET Mcl-1/Bid-Dy647 peptide binding, 1536-well;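 active = compounds that cut the binding signal by more than half at the single screening dose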;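 note: His-tagged Mcl-1 with europium anti-His antibody binding Bid BH3 peptide; 0% = Mcl-1 plus peptide wells and 100% = peptide-only wells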
# Target sequence (Q07820 whole entry, looked up): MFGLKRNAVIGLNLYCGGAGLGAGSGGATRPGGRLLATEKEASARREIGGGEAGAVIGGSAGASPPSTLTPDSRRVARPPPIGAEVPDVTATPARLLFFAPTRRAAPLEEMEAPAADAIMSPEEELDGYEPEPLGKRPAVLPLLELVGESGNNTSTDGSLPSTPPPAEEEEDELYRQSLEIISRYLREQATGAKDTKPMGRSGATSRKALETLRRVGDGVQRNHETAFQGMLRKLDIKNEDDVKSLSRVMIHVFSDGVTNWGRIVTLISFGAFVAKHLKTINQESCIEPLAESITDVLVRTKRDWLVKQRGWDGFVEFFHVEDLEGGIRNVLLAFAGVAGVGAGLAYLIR
# Bim-Mcl-1: inhibitors of Bim-Mcl-1 interaction, human. 0.1% of 190,000 active. inhibition, % at 10 µM. Bead-based flow cytometry, Bim peptide-Mcl-1 binding. Q07820. AID 1009; in the data active = inhibition above about 40%;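 note: 0% = no compound tracer wells and 100% = peptide blocker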
# RBBP9 inh: blocks human serine hydrolase RBBP9 | O75884 | recombinant RBBP9, FP-Rh probe fluorescence polarization | inhibition, % at 7.94 µM | 0.2% of 220,000 active;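 active = inhibition above the campaign mean of all tested compounds plus 3 SD, cut at about 14% in these data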;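 note: plate controls were DMSO wells with RBBP9 for no effect and wells lacking RBBP9 protein for full effect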
#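 Controls: DMSO-treated enzyme wells and wells lacking RBBP9 | Material: RBBP9 protein | Technique: Fluorescence polarization | Replication: Single well per compound, no replicates | Buffer or medium: Tris-NaCl-Pluronic buffer, pH 8.0 | Timing: 30 min compound preincubation, 45 min probe labeling, 25 °C | Read-out basis: Percent inhibition from mP, scaled between DMSO and no-protein wells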
# MCL1-BIM inh: disrupts human MCL1 binding to BIM-BH3 peptide | Q07820 | GST-MCL1 / FITC-Bim-BH3 fluorescence polarization | inhibition, % at 10.9 µM | 0.68% of 320,000 active | AID 2057;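 active = inhibition above the mean inhibition of all tested compounds plus 3 SD, set per campaign, cut at about 40% in these data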;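 note: 0% = DMSO wells and 100% = unlabeled Bim-BH3 peptide control; higher means more loss of mP so more displacement of Bim peptide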
# Mcl1-Noxa inh: disrupts binding of human Mcl-1 to Noxa peptide; TR-FRET Mcl-1/Noxa peptide binding, 2 h; AID 1022; inhibition, % at 21.7 µM; 1.5% of 220,000 active;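 active = compounds that cut the protein-peptide binding signal by more than 50% relative to plate controls in a single-dose test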;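 note: His-tagged Mcl-1 with rhodamine Noxa BH3 peptide and terbium anti-His antibody; 0% = Mcl-1 plus Noxa peptide wells and 100% = peptide-only wells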
# EBV gp42 inh: blocks Epstein-Barr virus glycoprotein 42 binding; 0.42% of 220,000 active; Q1HVG2; AID 1085; Fluorescence polarization binding assay, mP read-out; inhibition, % (tested at 21.74 µM); in the data active = inhibition above about 50%
# * marks the source's active call; other numbers are inactive results; · = not tested or not shown. Only some compounds are listed: those with a hit (about 2.2% of all), similar ones and a draw of the others.
SMILES,Mcl1-Bid inh,Bim-Mcl-1,RBBP9 inh,MCL1-BIM inh,Mcl1-Noxa inh,EBV gp42 inh
COc1ccc(N=C2NC(=O)S/C2=C\c2ccc(N(C)C)cc2)cc1,-31.5,-2.0,0.5,-114.5,22.5,95.1*
COC(=O)CCC(=O)OC1(C)C(=O)C=C2C=C(C3CC3)N(c3cccc(C#N)c3)C=C2C1=O (configuration not stated),-66.3,·,·,42.6*,1.4,13.7
CSc1ccc(CN2CCC(C(=O)NCc3ccc(C)cc3)CC2)cc1,50.5*,0.0,-0.6,-6.6,29.0,6.3
O=C(O)c1cccc(-n2cccc2/C=C2/NC(=O)N(c3ccc(Cl)cc3)C2=O)c1,98.2*,6.0,-6.5,·,113.0*,94.7*
CN(Cc1ccccc1)Cc1nc2c([nH]1)c(=O)[nH]c(=O)n2C,97.2*,-4.0,-4.8,11.0,·,-9.4
CC(C)NC(=O)c1nc2c(nnn2Cc2cccc(Cl)c2)c(=O)[nH]1,·,·,·,10.3,·,·
O=C(Nc1nccs1)c1ccc(COc2ccc(F)cc2)o1,-7.1,24.0,5.0,-5.7,56.3*,7.9
C/C=C\C(=O)Nc1cccc(C2=NOC3(C2)C[C@@H](C(N)=O)N(C(=O)C2(C)CC2)C3)c1 (some centres not stated),-32.3,·,·,-1.4,-29.8,-10.8
Cc1cc(C)c(C)c(OCCCN(C)C)c1,53.1*,-4.0,-9.9,-0.8,24.7,-21.1
Cc1ccc(C2C(C#N)=C(N)SC(N)=C2C#N)o1,11.3,2.0,0.6,-1.3,84.1*,0.2
O=C(NCc1cccnc1)/C(=C/c1ccc(-c2ccc(Cl)cc2)o1)S(=O)(=O)c1ccccc1,30.7,-2.0,-4.6,5.9,20.1,-1.2
O=C(Nc1ccc2c(c1)nc1n2CCOC1)c1ccco1,-7.1,-2.0,-10.1,2.0,10.2,-8.8
N#Cc1cc(NC(=O)c2ccc(F)cc2)c(=O)n2c1[nH]c1ccccc12,-32.7,2.0,-6.5,-7.4,60.8*,-20.1
Cc1ccc(NC(=O)CN(C)C(=O)CSc2nnc(N)s2)cc1,·,·,·,-11.0,·,·
O=C(O)c1cc(S(=O)(=O)N2CCOCC2)ccc1N1CCCCC1,-7.6,0.0,-1.0,0.5,11.2,-2.8
CCCc1cc(C(=O)Nc2ccc(CC)cc2)no1,·,·,·,-7.6,·,·
CC(C)[C@@H](C(=O)NC1CCCC1)N1C(=O)N2CCc3c([nH]c4ccccc34)[C@@]2(C)C1=O,·,·,·,-2.8,·,·
COc1cccc(/C=c2/s/c(=C(\C#N)C(=O)N3CCOCC3)n(-c3ccccc3)c2=O)c1,53.1*,3.0,-3.7,8.9,43.1,12.6
Cc1ccc(OCCSc2cc(C)nc(N)n2)cc1,-2.2,-10.0,3.9,1.8,15.2,-6.0
Cn1nnnc1SCC(=O)Nc1ccccc1N1CCCCC1,2.4,-3.0,-6.6,-4.9,18.0,139.7*
S=c1[nH]nc(-c2cc(-c3ccccc3)n[nH]2)n1/N=C/c1ccccc1,-103.3,·,-1.4,-11.7,-12.7,-13.6
c1ccc(-c2cn3nc(-c4ccccc4)cnc3n2)cc1,5.5,-4.0,-5.0,4.2,9.1,-33.2
CCOC(=O)C1CCCN(C(=O)c2cc(S(=O)(=O)N(C)C)ccc2N2CCCC2)C1 (configuration not stated),·,·,·,3.1,·,·
Brc1cccc(C=Nc2cccc3ncccc23)c1,·,·,·,-8.7,·,·
CCn1c(O)c(C2=c3ccccc3=NC2=O)c2cc(Br)ccc21,1.4,0.0,-8.8,-0.7,22.1,4.5
C[C@H](NC(=O)OC(C)(C)C)C(=O)NCC1CCC(C(=O)N[C@@H](Cc2ccccc2)C(=O)O)CC1 (some centres not stated),·,·,·,3.1,·,·
CC1=C/C(=C(/c2ccc(O)c(C)c2)c2ccccc2S(=O)(=O)O)C=CC1=O,·,·,·,6.2,·,·
CCN(c1ccc(NC(=O)COC(=O)c2ccc(C)s2)cc1)C(C)C,-8.2,-1.0,-4.4,-6.4,62.6*,-0.2
CCNc1ccccc(C(=O)/C=C/c2ccc3c(c2)OCO3)c1=O,-29.3,1.0,-7.7,34.6,70.1*,6.5
